For test [1], the system named is Human immunodeficiency virus 1. Nature of the test: Protection of MT-4 lymphocytes by the compound against HIV-1 infectivity in vitro at a concentration of 0.008 ug/mL (0.00003 uM/mL). The test is classed as functional. The gist of the method:
(§1)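 Virus (HIV-1 Molt IIIB, ~2 × 10^4 TCID50) preincubated with compound 1 h at 37 °C, 5% CO2. Then added to MT-4 cells (5 × 10^5 cells/well) and cultured at 37 °C. Trypan blue viability counts taken on days 4 and 7, triplicate at each concentration. Controls were infected and uninfected cells. Reported as % viable (surviving) MT-4 cells.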

The subject of test [2] is Human immunodeficiency virus 1. The experiment in a line: Protection of MT-4 lymphocytes by the compound against HIV-1 infectivity in vitro at a concentration of 0.016 ug/mL (0.00006 uM/mL). Format: functional. The procedure, abridged: as §1
The subject of test [3] is Human immunodeficiency virus 1. The experiment in a line: Protection of MT-4 lymphocytes by the compound against HIV-1 infectivity in vitro at a concentration of 0.032 ug/mL ([…] uM/mL). The test is classed as functional. The gist of the method: as §1
Test [4] concerns Human immunodeficiency virus 1. The experiment in a line: microbe, parasite or virus in culture.
Test [5] relates to Human immunodeficiency virus 1. Nature of the test: Inhibitory effect (100 uM) against HIV-1 in human peripheral blood monocyte cells(PBMC) (EC50 ->34.5 ug/mL). The test is classed as functional.
For test [6], the system named is Human immunodeficiency virus 1. The experiment in a line: Inhibitory effect against HIV-1 induced cytopathic effects(HIV-1 neutralization) in MT-4 lymphocytes at a concentration of 100 ug/mL (0.2900 uM/mL). Format: functional. The procedure, abridged: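 HIV-1 Molt IIIB (~2 × 10^4 TCID50 in 100 μL) preincubated 1 h at 37 °C with a single compound dose, then added to MT-4 cells (5 × 10^5 cells/well, 1 mL). Cultured at 37 °C, 5% CO2. Viable cells counted by trypan blue exclusion on days 4 and 7. Triplicates; % viable cells. Controls: infected cells (positive), uninfected cells (negative).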

In test [7] the test system is MT4. The experiment in a line: Cytotoxic effect in cultured MT-4 lymphocytes at a concentration of 10 ug/mL (0.0290 uM/mL). The test is classed as functional, Homo sapiens. The procedure, abridged: (§2)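 MT-4 cells at 5 × 10^4 cells/well, 1 mL total, cultured with compound diluted in RPMI 1640 with 10% FBS, 10 mM HEPES, penicillin/streptomycin and 2 mM glutamine, at 37 °C under 5% CO2. Viability was scored by trypan blue exclusion on days 4 and 7, in triplicate, as % viable cells.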

Test [8] deals with MT4. The experiment in a line: Cytotoxic effect in cultured MT-4 lymphocytes at a concentration of 100 ug/mL (0.2900 uM/mL). Format: functional, Homo sapiens. The procedure, abridged:
as §2

Test [9] deals with MT4. The experiment in a line: Cytotoxic effect in cultured MT-4 lymphocytes at a concentration of 2 ug/mL (0.0060 uM/mL). Format: functional, Homo sapiens. The gist of the method:
as §2

Test [10] can be described thus: Calu3 lung tumor cell proliferation inhibition by the compound in vitro at a concentration of 0.7 uM. Format: functional, Homo sapiens. The procedure, abridged:
(§3)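 Tumor cells grown in RPMI-1640 in 1% agar with 5% fetal bovine serum, exposed to set compound concentrations for 1 week. Viability scored against a control given distilled water in place of drug. 5-fluorouracil served as reference cytotoxic drug. Reported as concentration-dependent cell survival.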

Test [11] is described as follows: Calu3 lung tumor cell proliferation inhibition by the compound in vitro at a concentration of 7.0 uM. The test is classed as functional, Homo sapiens. The procedure, abridged:
as §3

Test [12] can be described thus: Calu3 lung tumor cell proliferation inhibition by the compound in vitro at a concentration of 70 uM. The test is classed as functional, Homo sapiens. The gist of the method: as §3
In test [13] the test system is COLO 320DM. The experiment in a line: COLO 320DM colon tumor cell proliferation inhibition by the compound in vitro at a concentration of 0.7 uM. The test is classed as functional, Homo sapiens. The procedure, abridged:
as §3

The subject of test [14] is COLO 320DM. Nature of the test: COLO 320DM colon tumor cell proliferation inhibition by the compound in vitro at a concentration of 7.0 uM. Format: functional, Homo sapiens. The gist of the method: as §3
For test [15], the system named is COLO 320DM. Nature of the test: COLO 320DM colon tumor cell proliferation inhibition by the compound in vitro at a concentration of 70 uM. The test is classed as functional, Homo sapiens. The procedure, abridged: as §3
Test [16] deals with MCF7. Nature of the test: […] breast tumor cell proliferation inhibition by the compound in vitro at a concentration 7.0 of uM. Format: functional, Homo sapiens. The procedure, abridged: as §3
The test system of test [17] is MCF7. Nature of the test: […] breast tumor cell proliferation inhibition by the compound in vitro at a concentration 70 of uM. The test is classed as functional, Homo sapiens. The gist of the method: as §3
Test [18] relates to MCF7. Nature of the test: […] breast tumor cell proliferation inhibition by the compound in vitro at a concentration of 0.7 uM. Format: functional, Homo sapiens. The procedure, abridged:
as §3

Each structure is given as a SMILES string.

Usually EC50 stands for the concentration that produces a half-maximal response. In general, Inhibition refers to the change of the read-out against control, counted positive when it falls.

In the case of `Cc1cn([C@H]2C[C@H](N=[N+]=[N-])[C@@H](CO)O2)c(=O)[nH]c1=O` [ZIDOVUDINE], the Survival in test [1] is reported as 74.3%; in test [2], 79.4%; in test [3], 78.3%. It took 4 nM to reach a half-maximal effect in [4] (EC50).
As for `Nc1nc2cc3c(O)c4ccccc4nc3cc2[nH]1`, in [5], the Inhibition worked out at 33%. For the same compound, the Viability in test [6] amounted to 12.5%; with MT4 [7] it was 88.8%; in the test on MT4 [8], 81.5%; in the test on MT4 [9], 90%.
For the compound `O=c1[nH]cc(F)c(=O)[nH]1` [FLUOROURACIL], the Viability in test [10] is 80%; in test [11], 32%; in [12] it was 17%; in the test with COLO 320DM [13] it was 79%; with COLO 320DM [14], 5%; with COLO 320DM [15] it was 2%. Further, the Viability with MCF7 [16] is given as 10%; with MCF7 [17] it was 5%; with MCF7 [18], 29%.

(Values after ChEMBL document CHEMBL1125493, “HIV-1 neutralization and tumor cell proliferation inhibition in vitro by simplified analogues of pyrido[4,3,2-mn]thiazolo[5,4-b]acridine marine alkaloids” (J Med Chem, 1992).)
